From ChEMBL document CHEMBL1914406, “Inhibitory effect of novel 5-O-acyl juglones on mammalian DNA polymerase activity, cancer cell growth and inflammatory response” (Bioorg Med Chem, 2011)
The source made the active and inactive calls.

What was measured:
[1] = target: T1, DNA polymerase kappa (Homo sapiens) (UniProt Q9UBT6); assay: Inhibition of C-terminal His6-tagged human DNA polymerase kappa (amino acids 1 to 560) using poly(dA)/oligo(dT)18 (A/T = 2/1) and dTTP as the DNA template-primer and nucleotide substrate at 10 uM after 60 mins
T1 sequence (whole entry): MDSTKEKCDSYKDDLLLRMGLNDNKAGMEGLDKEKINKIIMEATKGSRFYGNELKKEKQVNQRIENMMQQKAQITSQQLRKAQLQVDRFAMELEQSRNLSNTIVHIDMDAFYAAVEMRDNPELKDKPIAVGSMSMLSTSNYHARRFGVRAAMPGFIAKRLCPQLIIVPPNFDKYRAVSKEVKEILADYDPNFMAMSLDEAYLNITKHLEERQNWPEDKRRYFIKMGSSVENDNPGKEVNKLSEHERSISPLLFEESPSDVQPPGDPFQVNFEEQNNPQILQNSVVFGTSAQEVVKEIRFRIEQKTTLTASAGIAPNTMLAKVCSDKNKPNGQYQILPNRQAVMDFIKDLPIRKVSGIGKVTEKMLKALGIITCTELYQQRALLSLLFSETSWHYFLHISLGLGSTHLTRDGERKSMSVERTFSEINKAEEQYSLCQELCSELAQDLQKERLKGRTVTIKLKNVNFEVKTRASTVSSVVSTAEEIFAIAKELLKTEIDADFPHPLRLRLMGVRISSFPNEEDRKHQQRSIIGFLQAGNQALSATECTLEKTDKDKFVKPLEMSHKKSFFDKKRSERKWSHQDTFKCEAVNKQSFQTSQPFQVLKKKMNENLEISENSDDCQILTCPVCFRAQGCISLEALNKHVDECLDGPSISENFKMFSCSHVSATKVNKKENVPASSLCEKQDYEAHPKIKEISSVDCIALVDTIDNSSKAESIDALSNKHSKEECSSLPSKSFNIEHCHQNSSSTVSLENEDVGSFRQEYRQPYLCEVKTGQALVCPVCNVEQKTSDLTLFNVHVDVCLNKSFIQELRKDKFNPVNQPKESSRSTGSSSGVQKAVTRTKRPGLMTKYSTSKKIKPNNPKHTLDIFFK

Homo sapiens [2] = organism: Homo sapiens; assay: Inhibition of histidine-tagged human DNA polymerase gamma using bovine deoxyribonuclease 1-treated DNA and dNTP as the DNA template-primer and nucleotide substrate at 10 uM after 60 mins
RAW264.7 [3] = assay: Cytotoxicity against mouse RAW264.7 cells at 5 uM; format: cell-based; settings: raw264.7, 5 µM
Homo sapiens [4] = organism: Homo sapiens; assay: Inhibition of histidine-tagged human DNA polymerase gamma using poly(dA)/oligo(dT)18 (A/T = 2/1) and dTTP as the DNA template-primer and nucleotide substrate at 10 uM after 60 mins
Summary of the method: (§1)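 Compound in DMSO, sonicated 30 s. Premixed 0 °C, 10 min with enzyme (0.05 units) in 50 mM Tris-HCl pH 7.5, 1 mM DTT, 50% glycerol, 0.1 mM EDTA, then added to standard reaction mixture. Template-primers: poly(dA)/oligo(dT)18 (2/1) for pols, oligo(dT)18 for TdT, poly(rA)/oligo(dT)18 for HIV-1 RT, with [3H]dTTP. 60 min at 37 °C (Taq 74 °C). Activity relative to no-inhibitor control; mean ± SE of three experiments.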

[5] = target: T2, DNA polymerase lambda (Homo sapiens) (UniProt Q9UGP5); assay: Inhibition of recombinant His-tagged human DNA polymerase lambda using poly(dA)/oligo(dT)18 (A/T = 2/1) and dTTP as the DNA template-primer and nucleotide substrate at 10 uM after 60 mins; summary of the method: as §1
T2 sequence (whole entry): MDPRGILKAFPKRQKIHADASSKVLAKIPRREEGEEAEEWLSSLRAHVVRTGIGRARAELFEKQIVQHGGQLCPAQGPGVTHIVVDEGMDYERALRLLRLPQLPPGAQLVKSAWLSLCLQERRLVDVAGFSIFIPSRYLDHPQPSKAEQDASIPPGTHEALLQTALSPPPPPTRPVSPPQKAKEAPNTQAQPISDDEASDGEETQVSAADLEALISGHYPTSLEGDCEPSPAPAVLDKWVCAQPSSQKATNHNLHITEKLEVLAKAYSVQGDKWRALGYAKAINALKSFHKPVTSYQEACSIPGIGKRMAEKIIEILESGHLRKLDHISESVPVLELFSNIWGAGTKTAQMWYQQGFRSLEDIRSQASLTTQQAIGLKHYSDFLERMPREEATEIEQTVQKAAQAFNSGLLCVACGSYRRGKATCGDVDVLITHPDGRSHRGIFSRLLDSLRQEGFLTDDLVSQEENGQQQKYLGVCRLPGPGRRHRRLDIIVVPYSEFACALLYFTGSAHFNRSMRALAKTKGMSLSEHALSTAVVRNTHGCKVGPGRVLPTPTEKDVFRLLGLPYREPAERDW

HCT-116 = assay: Cytotoxicity against human HCT116 cells by WST-1 assay; format: functional, cell-based
Summary of the method: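 HCT116 colon carcinoma cells (ATCC) grown in McCoy's 5A with 10% FBS, penicillin and streptomycin, 37 °C, 5% CO2. Plated at 1 × 10⁴ cells/well together with compound, which was diluted from a 10 mM DMSO stock into medium (final 0.5% DMSO). Incubated 24 h. Viability read by WST-1, expressed relative to untreated cells.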

[6] = Cytotoxicity against mouse RAW264.7 cells; format: cell-based; settings: read-out: LD50 (the source's name)
Mus musculus = assay: Antiinflammatory activity in mouse assessed as inhibition of TPA-induced mouse ear edema at 500 ug/ear administered 30 mins before TPA challenge measured after 7 hrs relative to untreated control; format: functional, organism-based
Summary of the method: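 Compound (500 µg) applied to one mouse ear; 30 min later TPA (0.5 µg) applied to both ears. Edema scored after 7 h and expressed as percentage of edema. Mean ± SE, n = 6.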

[7] = target: T2, DNA polymerase lambda (Homo sapiens); assay: Inhibition of recombinant His-tagged human DNA polymerase lambda using bovine deoxyribonuclease 1-treated DNA and dNTP as the DNA template-primer and nucleotide substrate at 10 uM after 60 mins
Bos taurus [8] = organism: Bos taurus; assay: Inhibition of calf DNA polymerase alpha using bovine deoxyribonuclease 1-treated DNA and dNTP as the DNA template-primer and nucleotide substrate at 10 uM after 60 mins
RAW264.7 [9] = assay: Antiinflammatory activity in mouse RAW264.7 cells assessed as inhibition of LPS-induced TNFalpha secretion at 5 uM treated 30 mins before LPS challenge measured after 24 hrs by ELISA; format: functional, cell-based
Summary of the method: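 RAW264.7 cells in MEM with 4.5 g/L glucose, 10% FCS, 5 mM L-glutamine, at 37 °C in 5% CO2. Seeded at 5 × 10⁴ cells/well and grown 24 h. Compound (final 1 and 5 µM) given 30 min before 100 ng/mL LPS. After 24 h, TNF-α in the medium measured by ELISA, relative to the no-compound value (100%). Mean ± SE, n = 4.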

Bos taurus [10] = organism: Bos taurus; assay: Inhibition of calf DNA polymerase alpha using poly(dA)/oligo(dT)18 (A/T = 2/1) and dTTP as the DNA template-primer and nucleotide substrate at 10 uM after 60 mins; summary of the method: as §1
[11] = target: T1, DNA polymerase kappa (Homo sapiens); assay: Inhibition of C-terminal His6-tagged human DNA polymerase kappa (amino acids 1 to 560) using bovine deoxyribonuclease 1-treated DNA and dNTP as the DNA template-primer and nucleotide substrate at 10 uM after 60 mins
Nucleic Acid = assay: Binding affinity to DNA assessed as thermal transition of DNA relative to control; format: nucleic-acid assay

CC/C=C\C/C=C\C/C=C\C/C=C\C/C=C\CCCC(=O)O [ICOSAPENT]
inactive: inhibition [1] | inhibition (Homo sapiens [2]) | inhibition (Homo sapiens [4]) | inhibition [5] | Activity (HCT-116) | Activity (Mus musculus) | inhibition [7] | inhibition (Bos taurus [8]) | Activity (RAW264.7 [9]) | inhibition (Bos taurus [10]) | inhibition [11]
Non-toxic: Activity (RAW264.7 [3])
> 10 µM: CC50 [6]

CC1=CC(=O)c2ccccc2C1=O
active: inhibition (Homo sapiens [2]) | inhibition (Homo sapiens [4])

CCCCCCCCCCCC(=O)O [DODECANOATE]
> 10 µM: CC50 [6]
Non-toxic: Activity (RAW264.7 [3])
inactive: inhibition [1] | inhibition (Homo sapiens [2]) | inhibition (Homo sapiens [4]) | inhibition [5] | Activity (HCT-116) | Activity (Mus musculus) | inhibition [7] | inhibition (Bos taurus [8]) | Activity (RAW264.7 [9]) | inhibition (Bos taurus [10]) | inhibition [11]

CC(=O)Oc1cccc2c1C(=O)C=CC2=O
> 10 µM: CC50 [6]
inactive: Activity (Nucleic Acid)
Non-toxic: Activity (RAW264.7 [3])
active: inhibition [1] | inhibition (Homo sapiens [2]) | inhibition (Homo sapiens [4]) | inhibition [5] | Activity (Mus musculus) | inhibition [7] | inhibition (Bos taurus [8]) | inhibition (Bos taurus [10]) | inhibition [11]

CC(=O)O [ACETIC ACID]
> 10 µM: CC50 [6]
Non-toxic: Activity (RAW264.7 [3])
inactive: inhibition [1] | inhibition (Homo sapiens [2]) | inhibition (Homo sapiens [4]) | inhibition [5] | Activity (HCT-116) | Activity (Mus musculus) | inhibition [7] | inhibition (Bos taurus [8]) | Activity (RAW264.7 [9]) | inhibition (Bos taurus [10]) | inhibition [11]

CCCCCC(=O)O [HEXANOATE]
> 10 µM: CC50 [6]
Non-toxic: Activity (RAW264.7 [3])
inactive: inhibition [1] | inhibition (Homo sapiens [2]) | inhibition (Homo sapiens [4]) | inhibition [5] | Activity (HCT-116) | Activity (Mus musculus) | inhibition [7] | inhibition (Bos taurus [8]) | Activity (RAW264.7 [9]) | inhibition (Bos taurus [10]) | inhibition [11]

CC/C=C\C/C=C\C/C=C\CCCCCCCC(=O)O [LINOLENIC ACID]
> 10 µM: CC50 [6]
Non-toxic: Activity (RAW264.7 [3])
inactive: inhibition [1] | inhibition (Homo sapiens [2]) | inhibition (Homo sapiens [4]) | inhibition [5] | Activity (HCT-116) | Activity (Mus musculus) | inhibition [7] | inhibition (Bos taurus [8]) | Activity (RAW264.7 [9]) | inhibition (Bos taurus [10]) | inhibition [11]

CCC(=O)O [PROPIONIC ACID]
inactive: inhibition [1] | inhibition (Homo sapiens [2]) | inhibition (Homo sapiens [4]) | inhibition [5] | Activity (HCT-116) | Activity (Mus musculus) | inhibition [7] | inhibition (Bos taurus [8]) | Activity (RAW264.7 [9]) | inhibition (Bos taurus [10]) | inhibition [11]
> 10 µM: CC50 [6]
Non-toxic: Activity (RAW264.7 [3])

CCCCC/C=C\C/C=C\CCCCCCCC(=O)O [LINOLEIC ACID]
inactive: inhibition [1] | inhibition (Homo sapiens [2]) | inhibition (Homo sapiens [4]) | inhibition [5] | Activity (HCT-116) | Activity (Mus musculus) | inhibition [7] | inhibition (Bos taurus [8]) | Activity (RAW264.7 [9]) | inhibition (Bos taurus [10]) | inhibition [11]
Non-toxic: Activity (RAW264.7 [3])
> 10 µM: CC50 [6]

CC/C=C\C/C=C\C/C=C\C/C=C\C/C=C\C/C=C\CCC(=O)O [DOCONEXENT]
> 10 µM: CC50 [6]
inactive: inhibition [1] | inhibition (Homo sapiens [2]) | inhibition (Homo sapiens [4]) | inhibition [5] | Activity (HCT-116) | Activity (Mus musculus) | inhibition [7] | inhibition (Bos taurus [8]) | Activity (RAW264.7 [9]) | inhibition (Bos taurus [10]) | inhibition [11]
Non-toxic: Activity (RAW264.7 [3])

CCCCCCCCCCCCCCCCCC(=O)O [STEARIC ACID]
Non-toxic: Activity (RAW264.7 [3])
> 10 µM: CC50 [6]
inactive: inhibition [1] | inhibition (Homo sapiens [2]) | inhibition (Homo sapiens [4]) | inhibition [5] | Activity (HCT-116) | Activity (Mus musculus) | inhibition [7] | inhibition (Bos taurus [8]) | Activity (RAW264.7 [9]) | inhibition (Bos taurus [10]) | inhibition [11]

CCCCCCCC/C=C\CCCCCCCC(=O)O [OLEIC ACID]
> 10 µM: CC50 [6]
inactive: inhibition [1] | inhibition (Homo sapiens [2]) | inhibition (Homo sapiens [4]) | inhibition [5] | Activity (HCT-116) | Activity (Mus musculus) | inhibition [7] | inhibition (Bos taurus [8]) | Activity (RAW264.7 [9]) | inhibition (Bos taurus [10]) | inhibition [11]
Non-toxic: Activity (RAW264.7 [3])
